According to publication PMC3644855 (Nuclear medicine and biology, 2009):
Where “and” joins values, the source holds several entries; their conditions need not be identical. Equal entries are not always repeated. Where two headings read alike, the source gives them in different places. Values belong to the compound of their own block, whether it stands above or below them.

Assays:
5-HT1A receptor [1] = biological target: T1, 5-HT1A receptor (Rattus norvegicus, UniProt P19327); experiment: Brain tissue specific binding ratio [; type: in vivo; settings: rat i.v., Radioactivity
T1 sequence (P19327 1-422): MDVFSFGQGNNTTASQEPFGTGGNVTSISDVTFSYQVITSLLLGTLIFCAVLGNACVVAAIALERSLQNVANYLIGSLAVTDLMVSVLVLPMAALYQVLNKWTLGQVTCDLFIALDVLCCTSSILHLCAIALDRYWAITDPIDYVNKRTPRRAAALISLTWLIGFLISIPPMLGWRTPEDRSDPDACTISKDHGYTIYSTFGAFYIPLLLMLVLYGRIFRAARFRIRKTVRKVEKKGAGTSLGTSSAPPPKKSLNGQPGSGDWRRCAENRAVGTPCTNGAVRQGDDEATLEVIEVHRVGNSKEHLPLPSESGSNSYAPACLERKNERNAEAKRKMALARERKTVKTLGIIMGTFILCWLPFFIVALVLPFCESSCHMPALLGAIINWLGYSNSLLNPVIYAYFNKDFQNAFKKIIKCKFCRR
Method in brief: (§1)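 Awake male Sprague-Dawley rats (220–260 g, 3 per group) got i.v. 0.5–1 mCi 18F-labelled test compound in 100 μL, containing 1, 11 or 18 nmol unlabelled compound. Killed 5 or 30 min later. Caudate, thalamus, hippocampus, brain stem, cerebellum, cortex and plasma (0.05–0.4 g) weighed and radioactivity-counted. Uptake given as DUR = %ID/g × body weight/100.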

[2] = type: in vivo; settings: rat i.v., Radioactivity
Method in brief: as §1

5-HT1A receptor [3] = biological target: T1, 5-HT1A receptor; experiment: Brain tissue specific binding ratio [; type: in vivo
Method in brief: (§2)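 Male Sprague-Dawley rats (220–260 g, 3 per group), awake, got i.v. 0.5–1 mCi 18F-labelled test compound in 100 μL, carrying 1, 11 or 18 nmol unlabelled compound; killed at 5 or 30 min. Dissected brain regions and plasma, spiked with internal standard, homogenized at pH 12.5, extracted with hexane:ethyl acetate (4:1), dried and redissolved in 50% CH3CN. Analysed by UPLC-Q-TOF (positive ESI) against matrix calibration, triplicate. DUR = %ID/g × body weight/100.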

[4] = type: in vivo; settings: rat i.v., LC/MS
Method in brief: as §2

[5] = rat i.v., 1 nmol, 30 min, LC/MS
[6] = rat i.v., 11 nmol, 30 min, LC/MS
[7] = rat i.v., 18 nmol, 30 min, LC/MS

Specific binding ratio [(DURtissue/DURCb)−1] Hippocampus (5-HT1A receptor [1]; 1 nmol, 5 min): 1.95±0.45 | Specific binding ratio [(DURtissue/DURCb)−1] brain stem (5-HT1A receptor [1]; 1 nmol, 5 min): 0.63±0.08 | Specific binding ratio [(DURtissue/DURCb)−1] caudate (5-HT1A receptor [1]; 1 nmol, 5 min): 0.38±0.06 | Specific binding ratio [(DURtissue/DURCb)−1] cortex (5-HT1A receptor [1]; 1 nmol, 5 min): 1.41±0.13 | Specific binding ratio [(DURtissue/DURCb)−1] thalamus (5-HT1A receptor [1]; 1 nmol, 5 min): 0.64±0.04 | Specific binding ratio [(DURtissue/DURCb)−1] Hippocampus (5-HT1A receptor [1]; 1 nmol, 30 min): 5.38±0.23 | Specific binding ratio [(DURtissue/DURCb)−1] brain stem (5-HT1A receptor [1]; 1 nmol, 30 min): 1.12±0.06 | Specific binding ratio [(DURtissue/DURCb)−1] caudate (5-HT1A receptor [1]; 1 nmol, 30 min): 0.53±0.17 | Specific binding ratio [(DURtissue/DURCb)−1] cortex (5-HT1A receptor [1]; 1 nmol, 30 min): 2.04±0.18 | Specific binding ratio [(DURtissue/DURCb)−1] thalamus (5-HT1A receptor [1]; 1 nmol, 30 min): 1.29±0.13 | Specific binding ratio [(DURtissue/DURCb)−1] Hippocampus (5-HT1A receptor [1]; 11 nmol, 30 min): 2.72±0.37 | Specific binding ratio [(DURtissue/DURCb)−1] brain stem (5-HT1A receptor [1]; 11 nmol, 30 min): 0.68±0.14 | Specific binding ratio [(DURtissue/DURCb)−1] caudate (5-HT1A receptor [1]; 11 nmol, 30 min): 0.33±0.06 | Specific binding ratio [(DURtissue/DURCb)−1] cortex (5-HT1A receptor [1]; 11 nmol, 30 min): 1.26±0.11 | Specific binding ratio [(DURtissue/DURCb)−1] thalamus (5-HT1A receptor [1]; 11 nmol, 30 min): 0.70±0.12 | Specific binding ratio [(DURtissue/DURCb)−1] Hippocampus (5-HT1A receptor [1]; 18 nmol, 30 min): 2.57±0.21 | Specific binding ratio [(DURtissue/DURCb)−1] brain stem (5-HT1A receptor [1]; 18 nmol, 30 min): 0.85±0.26 | Specific binding ratio [(DURtissue/DURCb)−1] caudate (5-HT1A receptor [1]; 18 nmol, 30 min): 0.63±0.34 | Specific binding ratio [(DURtissue/DURCb)−1] cortex (5-HT1A receptor [1]; 18 nmol, 30 min): 1.81±0.83 | Specific binding ratio [(DURtissue/DURCb)−1] thalamus (5-HT1A receptor [1]; 18 nmol, 30 min): 0.90±0.13
Compound: COc1ccccc1N1CCN(CCN(C(=O)c2ccc(F)cc2)c2ncccn2)CC1 [[^18F]FPWAY, 4-Fluoro-N-{2-[4-(2-methoxyphenyl)-1-piperazinyl]ethyl}-N-(2-pyrimidinyl)benzamide]
DUR Hippocampus ([2]; 1 nmol, 5 min): 4.50 %ID/g * body weight/100 and 4.50±0.41 %ID/g * body weight/100 | DUR brain stem ([2]; 1 nmol, 5 min): 2.53±0.48 %ID/g * body weight/100 | DUR caudate ([2]; 1 nmol, 5 min): 2.14±0.27 %ID/g * body weight/100 | DUR cerebellum ([2]; 1 nmol, 5 min): 1.55±0.24 %ID/g * body weight/100 | DUR cortex ([2]; 1 nmol, 5 min): 3.75±0.74 %ID/g * body weight/100 | DUR thalamus ([2]; 1 nmol, 5 min): 2.54±0.43 %ID/g * body weight/100 | DUR Hippocampus ([2]; 1 nmol, 30 min): 2.34±0.22 %ID/g * body weight/100 | DUR brain stem ([2]; 1 nmol, 30 min): 0.78±0.08 %ID/g * body weight/100 | DUR caudate ([2]; 1 nmol, 30 min): 0.56±0.01 %ID/g * body weight/100 | DUR cerebellum ([2]; 1 nmol, 30 min): 0.36±0.05 %ID/g * body weight/100 | DUR cortex ([2]; 1 nmol, 30 min): 1.12±0.18 %ID/g * body weight/100 | DUR thalamus ([2]; 1 nmol, 30 min): 0.84±0.06 %ID/g * body weight/100 | DUR Hippocampus ([2]; 11 nmol, 30 min): 0.83±0.03 %ID/g * body weight/100 | DUR brain stem ([2]; 11 nmol, 30 min): 0.37±0.05 %ID/g * body weight/100 | DUR caudate ([2]; 11 nmol, 30 min): 0.30±0.02 %ID/g * body weight/100 | DUR cerebellum ([2]; 11 nmol, 30 min): 0.22±0.02 %ID/g * body weight/100 | DUR cortex ([2]; 11 nmol, 30 min): 0.50±0.04 %ID/g * body weight/100 | DUR thalamus ([2]; 11 nmol, 30 min): 0.38±0.02 %ID/g * body weight/100 | DUR Hippocampus ([2]; 18 nmol, 30 min): 0.53±0.02 %ID/g * body weight/100 | DUR brain stem ([2]; 18 nmol, 30 min): 0.27±0.03 %ID/g * body weight/100 | DUR caudate ([2]; 18 nmol, 30 min): 0.24±0.04 %ID/g * body weight/100 | DUR cerebellum ([2]; 18 nmol, 30 min): 0.15±0.01 %ID/g * body weight/100 | DUR cortex ([2]; 18 nmol, 30 min): 0.41±0.13 %ID/g * body weight/100 | DUR thalamus ([2]; 18 nmol, 30 min): 0.28±0.02 %ID/g * body weight/100

Specific binding ratio [(DURtissue/DURCb)−1] Hippocampus (5-HT1A receptor [3]; rat i.v., 1 nmol, 5 min, LC/MS): 2.30 and 2.30±0.42 | Specific binding ratio [(DURtissue/DURCb)−1] brain stem (5-HT1A receptor [3]; rat i.v., 1 nmol, 5 min, LC/MS): 0.75±0.35 | Specific binding ratio [(DURtissue/DURCb)−1] caudate (5-HT1A receptor [3]; rat i.v., 1 nmol, 5 min, LC/MS): 0.30±0.13 | Specific binding ratio [(DURtissue/DURCb)−1] cortex (5-HT1A receptor [3]; rat i.v., 1 nmol, 5 min, LC/MS): 1.34±0.27 | Specific binding ratio [(DURtissue/DURCb)−1] thalamus (5-HT1A receptor [3]; rat i.v., 1 nmol, 5 min, LC/MS): 0.84±0.30 | Specific binding ratio [(DURtissue/DURCb)−1] Hippocampus (5-HT1A receptor [3]; [5]): 5.87 and 5.87±0.56 | Specific binding ratio [(DURtissue/DURCb)−1] brain stem (5-HT1A receptor [3]; [5]): 1.99±0.53 | Specific binding ratio [(DURtissue/DURCb)−1] caudate (5-HT1A receptor [3]; [5]): 0.95±0.06 | Specific binding ratio [(DURtissue/DURCb)−1] cortex (5-HT1A receptor [3]; [5]): 2.29±0.06 | Specific binding ratio [(DURtissue/DURCb)−1] thalamus (5-HT1A receptor [3]; [5]): 1.58±0.58 | Specific binding ratio [(DURtissue/DURCb)−1] Hippocampus (5-HT1A receptor [3]; [6]): 2.43 and 2.43±0.35 | Specific binding ratio [(DURtissue/DURCb)−1] brain stem (5-HT1A receptor [3]; [6]): 0.42±0.33 | Specific binding ratio [(DURtissue/DURCb)−1] caudate (5-HT1A receptor [3]; [6]): 0.65±0.31 | Specific binding ratio [(DURtissue/DURCb)−1] cortex (5-HT1A receptor [3]; [6]): 1.26±0.28 | Specific binding ratio [(DURtissue/DURCb)−1] thalamus (5-HT1A receptor [3]; [6]): 0.78±0.29 | specific binding ratio hippocampus (5-HT1A receptor [3]; rat i.v., 17 nmol, 30 min, hippocampus, LC/MS): 2.42 | Specific binding ratio [(DURtissue/DURCb)−1] Hippocampus (5-HT1A receptor [3]; [7]): 2.42±0.28 | Specific binding ratio [(DURtissue/DURCb)−1] brain stem (5-HT1A receptor [3]; [7]): 0.93±0.13 | Specific binding ratio [(DURtissue/DURCb)−1] caudate (5-HT1A receptor [3]; [7]): 0.67±0.31 | Specific binding ratio [(DURtissue/DURCb)−1] cortex (5-HT1A receptor [3]; [7]): 1.61±0.39 | Specific binding ratio [(DURtissue/DURCb)−1] thalamus (5-HT1A receptor [3]; [7]): 0.91±0.14 | saturability of binding with increasing mass dose (5-HT1A receptor [3]; rat, 1, 11 and 18 nmol mass doses, hippocampus): demonstrates saturability of binding | hippocampus uptake (DUR) ([4]; 17 nmol, 30 min, hippocampus): 0.53
Compound: COc1ccccc1N1CCN(CCN(C(=O)c2ccc(F)cc2)c2ncccn2)CC1 [FPWAY, 4-Fluoro-N-{2-[4-(2-methoxyphenyl)-1-piperazinyl]ethyl}-N-(2-pyrimidinyl)benzamide]
DUR Hippocampus ([4]; 1 nmol, 5 min): 4.28 %ID/g * body weight/100 and 4.28±0.35 %ID/g * body weight/100 | DUR brain stem ([4]; 1 nmol, 5 min): 2.36±0.35 %ID/g * body weight/100 | DUR caudate ([4]; 1 nmol, 5 min): 1.70±0.30 %ID/g * body weight/100 | DUR cerebellum ([4]; 1 nmol, 5 min): 1.31±0.21 %ID/g * body weight/100 | DUR cortex ([4]; 1 nmol, 5 min): 3.10±0.78 %ID/g * body weight/100 | DUR plasma ([4]; 1 nmol, 5 min): 0.49±0.17 %ID/g * body weight/100 | DUR thalamus ([4]; 1 nmol, 5 min): 2.39±0.45 %ID/g * body weight/100 | DUR Hippocampus ([4]; 1 nmol, 30 min): 2.20 %ID/g * body weight/100 and 2.20±0.38 %ID/g * body weight/100 | DUR brain stem ([4]; 1 nmol, 30 min): 0.98±0.05 %ID/g * body weight/100 | DUR caudate ([4]; 1 nmol, 30 min): 0.60±0.04 %ID/g * body weight/100 | DUR cerebellum ([4]; 1 nmol, 30 min): 0.32±0.08 %ID/g * body weight/100 | DUR cortex ([4]; 1 nmol, 30 min): 1.06±0.25 %ID/g * body weight/100 | DUR plasma ([4]; 1 nmol, 30 min): 0.21±0.07 %ID/g * body weight/100 | DUR thalamus ([4]; 1 nmol, 30 min): 0.81±0.02 %ID/g * body weight/100 | DUR Hippocampus ([4]; 11 nmol, 30 min): 0.79 %ID/g * body weight/100 and 0.79±0.08 %ID/g * body weight/100 | DUR brain stem ([4]; 11 nmol, 30 min): 0.32±0.05 %ID/g * body weight/100 | DUR caudate ([4]; 11 nmol, 30 min): 0.38±0.06 %ID/g * body weight/100 | DUR cerebellum ([4]; 11 nmol, 30 min): 0.23±0.03 %ID/g * body weight/100 | DUR cortex ([4]; 11 nmol, 30 min): 0.52±0.05 %ID/g * body weight/100 | DUR plasma ([4]; 11 nmol, 30 min): 0.13±0.02 %ID/g * body weight/100 | DUR thalamus ([4]; 11 nmol, 30 min): 0.41±0.08 %ID/g * body weight/100 | DUR Hippocampus ([4]; 18 nmol, 30 min): 0.53±0.03 %ID/g * body weight/100 | DUR brain stem ([4]; 18 nmol, 30 min): 0.30±0.05 %ID/g * body weight/100 | DUR caudate ([4]; 18 nmol, 30 min): 0.25±0.08 %ID/g * body weight/100 | DUR cerebellum ([4]; 18 nmol, 30 min): 0.16±0.02 %ID/g * body weight/100 | DUR cortex ([4]; 18 nmol, 30 min): 0.41±0.18 %ID/g * body weight/100 | DUR plasma ([4]; 18 nmol, 30 min): 0.33±0.11 %ID/g * body weight/100 | DUR thalamus ([4]; 18 nmol, 30 min): 0.30±0.04 %ID/g * body weight/100
